Inhibition and Activity data for one compound are collected here from ChEMBL document CHEMBL1909531, “Mitochondrial respiration inhibitors suppress protein translation and hypoxic signaling via the hyperphosphorylation and inactivation of translation initiation factor eIF2α and elongation factor eEF2” (J Nat Prod, 2011).

Assay [1] relates to T47D. Kind of assay: Inhibition of cellular respiration in human T47D cells at 0.3 uM in presence of complex 4 substrate TMPD/ascorbate. It counts as functional, cell-based.
Assay [2] addresses Serine/threonine-protein kinase mTOR (Homo sapiens) (UniProt P42345). Kind of assay: Inhibition of mTOR-mediated rpS6 phosphorylation on Ser 235/236 in human MDA-MB-231 cells at 1 to 10 uM after 30 mins by Western blotting. It counts as cell-based. On the technique in general: In western blotting, separated proteins are transferred to a membrane and probed.
The test system of assay [3] is T47D. Nature of the assay: Antiproliferative activity against human T47D cells assessed as cell viability by SRB assay. It counts as functional, cell-based. The method, boiled down: (§1)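 Cells grown in DMEM/F12 with 10% FBS, penicillin and streptomycin; 96-well viability assay, 2-day or 6-day exposure, with medium (5% FBS) and compound renewed after 3 days in the 6-day study. Read by optical density; % inhibition = [1 − (ODtreated/ODcontrol)] × 100 versus medium control.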
Background: Sulforhodamine B stains cellular protein and so reports cell mass.

Assay [4] has as its target T1, Hypoxia inducible factors; HIF-1-alpha, HIF-2-alpha (Homo sapiens, UniProt Q16665+Q99814). Kind of assay: Inhibition of HIF1-mediated induction of cellular VEGF protein in hypoxia-stimulated human T47D cells at 3 uM after 16 hrs by ELISA. It counts as cell-based. (In general: In an ELISA, binding on a coated surface is turned into a signal by an enzyme label.)
The subject of another assay is MDA-MB-231. Nature of the assay: Antiproliferative activity against human MDA-MB-231 cells assessed as cell viability by SRB assay. Type of assay: functional, cell-based. The procedure, abridged: as §1
For assay [5], the target named is Serine/threonine-protein kinase mTOR (Homo sapiens) (UniProt P42345). Nature of the assay: Inhibition of mTORC1-mediated eIF4E phosphorylation on Ser 209 in human T47D cells at 1 to 10 uM after 30 mins by Western blotting. It counts as cell-based.
The target of assay [6] is T1, Hypoxia inducible factors; HIF-1-alpha, HIF-2-alpha. Kind of assay: Inhibition of HIF1-mediated induction of secreted VEGF protein in hypoxia-stimulated human T47D cells at 3 uM after 16 hrs by ELISA. It counts as cell-based.
In assay [7] the test system is T47D. Nature of the assay: Inhibition of cellular respiration in human T47D cell at 0.03 to 1 uM by oxygen consumption assay. Type of assay: functional, cell-based. The method, boiled down:
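Oxygen consumption of intact T47D cells measured with a Clark-type electrode, in serum-free DMEM/F12 at 30 °C.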

In assay [8] the target is Serine/threonine-protein kinase mTOR (Homo sapiens) (UniProt P42345). Kind of assay: Inhibition of mTOR in human MDA-MB-231 cells assessed as eIF2alpha hyperphosphorylation on Ser 51 at 1 to 10 uM after 30 mins by Western blotting. Type of assay: cell-based. The method, boiled down: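 Cells seeded at 0.8 × 10^6 per well, exposed 30 min at 37 °C, 5% CO2, in DMEM/F12 with 5% FBS. Lysed in modified RIPA (pH 7.6) with protease and phosphatase inhibitors; 40 µg protein run on 4–20% gels, nitrocellulose transfer. Phospho-specific and total eIF2α/eEF2 primaries at 1:1,000, HRP anti-rabbit at 1:2000, chemiluminescence on film.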

In assay [9] the test system is T47D. Nature of the assay: Inhibition of HIF1beta protein accumulation under hypoxic condition in human T47D cells at 3 uM after 4 hrs by Western blot analysis. It counts as functional, cell-based.
For assay [10], the target named is Serine/threonine-protein kinase mTOR (Homo sapiens) (UniProt P42345). Kind of assay: Inhibition of mTOR-mediated eIF4E phosphorylation on Ser 209 in human MDA-MB-231 cells at 1 to 10 uM after 30 mins by Western blotting. It counts as cell-based.
Assay [11] concerns T47D. Kind of assay: Inhibition of HIF1alpha protein accumulation under hypoxic condition in human T47D cells at 3 uM after 4 hrs by Western blot analysis. It counts as functional, cell-based.
In assay [12] the target is T1, Hypoxia inducible factors; HIF-1-alpha, HIF-2-alpha. Kind of assay: Inhibition of HIF1-mediated induction of secreted VEGF protein in hypoxia-stimulated human T47D cells at 0.3 uM after 16 hrs by ELISA. It counts as cell-based.
The subject of assay [13] is T47D. Nature of the assay: Reduction in ATP level in human T47D cells by HPLC-UV analysis at 1 uM after 72 hrs. Type of assay: functional, cell-based. The procedure, abridged: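 Cells seeded at 5 × 10^5 per well in DMEM/F12 with 10% FBS; after 24 h, half the medium was replaced with serum-free medium containing compound. Cells washed with cold DPBS, extracted with cold 0.4 M perchloric acid, neutralized with K2CO3. Nucleotides quantified by C18 HPLC-UV, 50 mM potassium phosphate pH 6.0/MeOH mobile phase, 0.7 mL/min.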

Active and inactive are the calls of the source. The rule behind the calls is not given here.

For the compound `CC(C)CC(=O)O[C@@H]1CC[C@]2(C)[C@H]3CC[C@]45C[C@]4(CC[C@@H]5[C@@H]4C[C@H]([C@@H]5OC5(C)C)OC4O)[C@]3(C)[C@H](O)C[C@H]2C1(C)C` (some centres undefined) [SKIMMIAREPIN A], the inhibition result (in the assay with T47D [1]; in [2]; in [5]; with T47D [9]; in assay [10]) was “inactive” in each case. Moreover, the result in the assay with T47D [3] and in the assay with T47D [13] was Active. Also, the inhibition result (in assay [4]; in assay [6]; in the assay with T47D [11]; in assay [12]) was “Active” each time. For the same compound, the outcome in the assay on MDA-MB-231 was inactive. The inhibition entry in the assay on T47D [7] is “Dose-dependent effect”. In [8], the Activity entry was “Dose-dependent effect”.
